In the RNAGym collection of RNA variant scans (doi:10.1126/science.aae0568):
This sample holds only a part of the variants without activity.

B1: tRNA (parent)
chain: GUUCCGUUGGCGUAAUGGUAACGCGUCUCCCUCCUAAGGAGAAGACUGCGGGUUCGAGUCCCGUACGGAACG

Variants of: B1
Assay: yeast fitness relative to wild type (ratio to wild type); higher = fitter; tRNA-Arg(CCU), competitive growth, 37 C, YPD
Summary of the method: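 Amplicons of the tRNA-Arg(CCU) gene were sequenced, 100-nucleotide paired-end, from the start population and from each end population of a pooled yeast competition. The competition, in six parallel replicates, lasted 24 hours in YPD at 37°C. Fitness relative to wild type was calculated from changes in genotype frequencies. Genotypes had to have ≥ 100 starting reads, and estimates < 0.5 were set to 0.5.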

Compared with C11U C27A, C11U U47C A57G A69U is lower in yeast fitness: 0.791 for the first, 0.565 for the second.

First: C11U G52A
Second: C11U G52C
The yeast fitness of the first is higher: 0.827 for the first, 0.707 for the second.

Compared with C11U G25A C62G, C11U C34G C55G U59C C60U G67U is lower in yeast fitness: 0.569 for the first, ≤ 0.5 for the second.

C11U C29U C61U U64C and C11U C29U C55U cannot be ordered by yeast fitness: ≤ 0.5 for the first, ≤ 0.5 for the second.

First: C11U C60G
Second: C11U U19C U59C C61A
The yeast fitness of the first is higher: 0.607 for the first, ≤ 0.5 for the second.

Going from C11U C31G U64G A69G to C11U U28A C62G, the yeast fitness falls from 0.842 to ≤ 0.5.

Compared with C11U A40U C46U, C11U A40U C46A is higher in yeast fitness: 0.637 for the first, 0.74 for the second.

C11U C22U G38A U54C and C11U U13A C46G C62G cannot be ordered by yeast fitness: ≤ 0.5 for the first, ≤ 0.5 for the second.

Compared with C11U C29U C30G, C11U C46G C49U is higher in yeast fitness: 0.549 for the first, 0.825 for the second.

Compared with C11U C22A C29G C33U A57U A70U, C11U C24G C27G A65U is higher in yeast fitness: ≤ 0.5 for the first, 0.576 for the second.

Going from C11U A40U G67A to C11U C22A, the yeast fitness rises from ≤ 0.5 to 0.882.

First: C11U G50C C61U
Second: C11U G18C C24G C46A
The yeast fitness of the first is higher: 0.581 for the first, 0.537 for the second.

Going from C11U A42C C49G to C11U G38A A40U G52C, the yeast fitness rises from ≤ 0.5 to 0.568.

Compared with C11U C33U A43G, C11U C34U G38A G44C is lower in yeast fitness: 0.595 for the first, 0.541 for the second.

First: C11U C33G U47A U64G
Second: G12A A14G
The yeast fitness of the first is lower: 0.552 for the first, 0.958 for the second.

Compared with C11U U26G C30A A43C U53C C66U A70C, C11U G39C C46U is higher in yeast fitness: ≤ 0.5 for the first, 0.756 for the second.

C11U C29U U35C and C11U C24A A43G C62A cannot be ordered by yeast fitness: ≤ 0.5 for the first, ≤ 0.5 for the second.

Going from C11U U53C A57C to C11U U16C U19C C62U A70G, the yeast fitness rises from ≤ 0.5 to 0.524.

Going from C11U C33G A65C to C11U U19C A20U A42C A65C A69U, the yeast fitness falls from 0.694 to ≤ 0.5.

Going from C11U C34G to C11U C30U G48C G68C, the yeast fitness falls from 0.591 to ≤ 0.5.

G12A A14G A15G C27U G38A G68C and C11U C29G C31U G58U A65G G67A cannot be ordered by yeast fitness: ≤ 0.5 for the first, ≤ 0.5 for the second.

First: C11U U28C C29G A57G
Second: C11U C22G U59C
The yeast fitness of the first is lower: ≤ 0.5 for the first, 0.575 for the second.

First: C11U U13A G48A
Second: C11U A40C G68A
The yeast fitness of the first is lower: 0.59 for the first, 0.733 for the second.

Compared with C11U C49G, C11U U13A U16A U54A is lower in yeast fitness: 0.892 for the first, 0.711 for the second.

Going from C11U G12A G44C C46U to C11U U35C A42G, the yeast fitness falls from 0.575 to ≤ 0.5.

Compared with C11U C27U U35C C61G, C11U U13G U19A C22G G25A A69U is lower in yeast fitness: 0.606 for the first, ≤ 0.5 for the second.

First: C11U U13C C29U A37C C46A
Second: C11U U59A C60U
The yeast fitness of the first is lower: ≤ 0.5 for the first, 0.543 for the second.

First: C11U C30A G51A G67A
Second: C11U U28C G44C
The yeast fitness of the first is lower: ≤ 0.5 for the first, 0.557 for the second.

Compared with C11U C33U G48A, C11U U19G C27U C29G is lower in yeast fitness: 0.58 for the first, ≤ 0.5 for the second.

First: C11U G12C U26C A40U A57U
Second: C11U U26A A36U A65U
The yeast fitness of the first is higher: 0.612 for the first, ≤ 0.5 for the second.

Going from C11U C33G to C11U C33U, the yeast fitness falls from 0.734 to 0.724.

C11U G17U C27U C31A U35C C55G C66U A70C and C11U U28C G44C A69C A70C cannot be ordered by yeast fitness: ≤ 0.5 for the first, ≤ 0.5 for the second.

C11U U35A G56C and C11U C31A A37G cannot be ordered by yeast fitness: ≤ 0.5 for the first, ≤ 0.5 for the second.

G12A A15G C29G G48A C62U C66U and C11U G12A C31U U53C A65C cannot be ordered by yeast fitness: ≤ 0.5 for the first, ≤ 0.5 for the second.

C11U C34A A36C G68C and C11U U35C A36U C46U G51A cannot be ordered by yeast fitness: ≤ 0.5 for the first, ≤ 0.5 for the second.

First: C11U A43U C66U
Second: C11U U13A A57U U64G A65G
The yeast fitness of the first is higher: 0.555 for the first, ≤ 0.5 for the second.

C11U C55G G63C G67C and C11U G23C C31G C60G A65U cannot be ordered by yeast fitness: ≤ 0.5 for the first, ≤ 0.5 for the second.

Going from C11U U19C G67C to C11U U16C U26C A45C C46U, the yeast fitness falls from 0.566 to ≤ 0.5.

First: C11U G51C U59G
Second: C11U C27U C31U A36C G44C A45G G56C
The yeast fitness of the first is higher: 0.534 for the first, ≤ 0.5 for the second.

Going from C11U C27U C46U A57U to C11U C27U C31A U35C G48U C55G C66U A70C, the yeast fitness falls from 0.647 to ≤ 0.5.

C11U U16A C22A C24G A45U U47A and C11U C24U C34G A70G cannot be ordered by yeast fitness: ≤ 0.5 for the first, ≤ 0.5 for the second.

Going from C11U U13C C24A U47A to C11U C49U C61G A65C, the yeast fitness rises from ≤ 0.5 to 0.534.

C11U G39C C62U G63C and C11U G18A G41C cannot be ordered by yeast fitness: ≤ 0.5 for the first, ≤ 0.5 for the second.

First: C11U G44A C62U
Second: C11U U19A U32A A37U
The yeast fitness of the first is higher: 0.762 for the first, ≤ 0.5 for the second.

Compared with C11U C34G A37U, C11U G39C is higher in yeast fitness: ≤ 0.5 for the first, 0.68 for the second.

Going from C11U U19A to C11U C34U G41A, the yeast fitness falls from 0.992 to ≤ 0.5.

Compared with C11U C31G C34G A43U C61U A65U, C11U C24A is higher in yeast fitness: ≤ 0.5 for the first, 0.606 for the second.

First: C11U C24U
Second: C11U G38C G48A
The yeast fitness of the first is higher: 0.852 for the first, 0.57 for the second.

First: C11U G12A C31U U53C A69U
Second: C11U U13A G25A U28A C31A A43C C60G C61G C62U
The yeast fitness of the first is lower: ≤ 0.5 for the first, 0.581 for the second.

Compared with C11U C31G C34G A43U G68C A69G, C11U C30A U35A G38A C61G is lower in yeast fitness: 0.532 for the first, ≤ 0.5 for the second.

First: C11U G25A
Second: C11U C22U C66U
The yeast fitness of the first is higher: 0.867 for the first, 0.517 for the second.

Going from C11U G50A G63A A65U to C11U G39A A40U, the yeast fitness rises from ≤ 0.5 to 0.673.

Compared with C11U G67A A69U, C11U G18A C62A A70C is lower in yeast fitness: 0.652 for the first, ≤ 0.5 for the second.

Compared with C11U C46G G51A, C11U C22G C29G G41A is lower in yeast fitness: 0.571 for the first, ≤ 0.5 for the second.

Going from C11U A37C C66U to C11U C27U C31A U35C C55G C66U A70C, the yeast fitness falls from 0.611 to 0.512.

C11U C30U C34G G68C and C11U C22G U28A C31G C55A G68C cannot be ordered by yeast fitness: ≤ 0.5 for the first, ≤ 0.5 for the second.

First: C11U C24G C33A A40C U53C
Second: C11U U35C G44A
The yeast fitness of the first is lower: 0.626 for the first, 0.727 for the second.

C11U U32G U53A C55U C61U and C11U A42U A43G G52C C60G cannot be ordered by yeast fitness: ≤ 0.5 for the first, ≤ 0.5 for the second.

Compared with C11U C55A G58C, C11U G67A is higher in yeast fitness: ≤ 0.5 for the first, 0.816 for the second.

Compared with C11U G67U, C11U G48A G51C C61A A65C is lower in yeast fitness: 0.846 for the first, ≤ 0.5 for the second.

First: C11U U16C U19C
Second: C11U G50A A70U
The yeast fitness of the first is higher: 0.929 for the first, 0.702 for the second.

Going from C11U G18A A36U G48C to C11U C31G C34G A43U G68C, the yeast fitness rises from ≤ 0.5 to 0.571.

Going from C11U G12A C31U U53C G63A A65C to C11U U19G A65C, the yeast fitness rises from ≤ 0.5 to 0.696.

Going from G12A A15G C22U C31A U35G C61U A65C A69G to C11U C22U U54C, the yeast fitness rises from ≤ 0.5 to 0.639.

Compared with C11U A43U A70U, C11U A43C is lower in yeast fitness: 0.764 for the first, 0.686 for the second.

Going from C11U A43U to C11U C31U C60A U64A, the yeast fitness falls from 0.907 to ≤ 0.5.

C11U C27A G56C C62A A65C and C11U U26A C60A cannot be ordered by yeast fitness: ≤ 0.5 for the first, ≤ 0.5 for the second.

First: C11U G25A C62U A70C
Second: C11U C61G
The yeast fitness of the first is higher: 0.67 for the first, 0.638 for the second.

Going from C11U C61A to C11U G50A, the yeast fitness falls from 0.869 to 0.81.

C11U C29A U59G and C11U U13C C29U A37C U54A C62U G68A cannot be ordered by yeast fitness: ≤ 0.5 for the first, ≤ 0.5 for the second.

First: C11U U28C A45U
Second: C11U A45C U59C
The yeast fitness of the first is higher: 0.742 for the first, ≤ 0.5 for the second.

Compared with C11U U16C G25A, C11U A42U is lower in yeast fitness: 0.9 for the first, 0.897 for the second.

C11U C24G C61A G67A and C11U G17A U35A G38A C61G cannot be ordered by yeast fitness: ≤ 0.5 for the first, ≤ 0.5 for the second.

Going from C11U A36U G58A G67C to C11U U35C A70G, the yeast fitness rises from ≤ 0.5 to 0.641.

C11U C27A G48A U53A C61G and C11U C22G C34A C49U cannot be ordered by yeast fitness: ≤ 0.5 for the first, ≤ 0.5 for the second.

Compared with C11U A42C A69U, C11U U13C A43C is lower in yeast fitness: 0.773 for the first, 0.682 for the second.

Compared with C11U C24G C33A A40C A69C, C11U C33U A70U is lower in yeast fitness: 0.72 for the first, 0.612 for the second.

G12A A15C C46G G58C C61A and C11U U16C C33A U53C C66G G67U cannot be ordered by yeast fitness: ≤ 0.5 for the first, ≤ 0.5 for the second.

First: C11U A57U A69U
Second: C11U C55A U64C
The yeast fitness of the first is higher: 0.613 for the first, ≤ 0.5 for the second.

Going from C11U C22U G44C to C11U U19G A69U, the yeast fitness rises from 0.553 to 0.782.

Going from G12A A15G A70U to C11U G18C A43C G52A, the yeast fitness falls from 0.682 to ≤ 0.5.

C11U C33U A36G G39A G44A C55G U59C and C11U U26C U47A G50A A70C cannot be ordered by yeast fitness: ≤ 0.5 for the first, ≤ 0.5 for the second.

Compared with G12A A15G C24A A36U C61U G67U, C11U G18C C29A G67C is lower in yeast fitness: 0.761 for the first, ≤ 0.5 for the second.

For C11U A57U, the yeast fitness was 0.677.
